Measured values from ChEMBL document CHEMBL2046293, “Design, synthesis, and biological evaluation of conformationally constrained analogues of naphthol AS-E as inhibitors of CREB-mediated gene transcription” (J Med Chem, 2012).

What was measured:
[1] = Inhibition of CREB expressed in HEK293T cells assessed as inhibition of forskolin-stimulated CRE transcription incubated for 30 mins prior to forskolin-stimulation measured after 4.5 hrs by luciferase reporter gene assay; format: cell-based; settings: HEK-293T
Method in brief: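 HEK293T cells transfected with pCRE-RLuc (Lipofectamine 2000), replated after 3 h at 1-2 × 10^4 cells/well and attached overnight. Compounds at various concentrations added 30 min before forskolin (10 μM final), then 4.5 h at 37 °C. Lysate Renilla luciferase read with benzyl-coelenterazine (pH 7.4, 10 μg/mL), normalized to Bradford-dye protein (RLU/μg). IC50 from non-linear regression.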

[2] = Inhibition of CREB kinase-inducible domain/CREB binding protein KID-interacting domain interaction after 20 to 24 hrs by luciferase reporter gene assay

| SMILES | IC50 [1] | IC50 [2] |
| --- | --- | --- |
| O=C(Nc1ccc(Cl)cc1)c1cc2ccccc2cc1O | 2.29 µM | 2.9 µM |
| O=c1[nH]c2cc3ccccc3cc2c(=O)n1-c1ccc(Cl)cc1 | > 50 µM | > 50 µM |
| Cn1nc(Nc2ccc(Cl)cc2)c2cc3ccccc3cc21 | > 50 µM | 5.19 µM |
| Clc1ccc(Nc2ncnc3cc4ccccc4cc23)cc1 | 19 µM | 9.46 µM |
| Clc1ccc(Nc2noc3cc4ccccc4cc23)cc1 | 24.4 µM | > 50 µM |
| Clc1ccc(Nc2n[nH]c3cc4ccccc4cc23)cc1 | 4.75 µM | 8.74 µM |
| O=c1oc2cc3ccccc3cc2c(=O)n1-c1ccc(Cl)cc1 | 30.8 µM | > 50 µM |
